Tested on: HEK-293T
Test: Multiplex assay against HEK293T
Format: toxicity, cell-based
Conditions: human
Summary of the method: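 Cells were classed with CellPathfinder machine-learning gating, first as Hoechst high-intensity objects or normal cells, then (normal cells) as healthy, pyknosed or fragmented nuclei, and finally (pyknosed cells) as mitotic or apoptotic. Staining of live cells at seeding used Hoechst33342, BioTracker Green Microtubule Cytoskeleton Dye, MitoTracker Red and Annexin V Alexa Fluor 680, with imaging on a CQ1 microscope at 37°C and 5% CO2 after compound addition. Tubulin, mitochondrial-mass and membrane-permeability phenotypes are per cents of healthy-nucleus cells.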

[1] = 12 h, 1 µM, compound concentration 1 uM, replicate 1
[2] = 12 h, 1 µM, compound concentration 1 uM, replicate 2
[3] = 12 h, 10 µM, compound concentration 10 uM, replicate 1
[4] = 12 h, 10 µM, compound concentration 10 uM, replicate 2
[5] = 24 h, 1 µM, compound concentration 1 uM, replicate 1
[6] = 24 h, 1 µM, compound concentration 1 uM, replicate 2
[7] = 24 h, 10 µM, compound concentration 10 uM, replicate 1
[8] = 24 h, 10 µM, compound concentration 10 uM, replicate 2
[9] = 48 h, 1 µM, compound concentration 1 uM, replicate 1
[10] = 48 h, 1 µM, compound concentration 1 uM, replicate 2
[11] = 48 h, 10 µM, compound concentration 10 uM, replicate 1
[12] = 48 h, 10 µM, compound concentration 10 uM, replicate 2

## CCCCCC(O)/C=C/[C@H]1C(=O)CC(O)C1C/C=C\CCCC(=O)O (stereo not given in full)
[1]
  Population Apoptotic (%): 29%
  Population Fragmented Nuclei (%): 8%
  Population Healthy Nuclei (%): 80%
  Population Hoechst High Intensity Objects (%): 8%
  Population Membrane Permeable-Phenotype (%): 0%
  Population Mitochondria Different-Phenotype (%): 44%
  Population Mitotic Cells (%): 70%
  Population Normal (%): 91%
  Population Pyknosed Nuclei (%): 11%
  Population Tubulin-Different-Phenotype (%): 23%
  Total Cell Count: 409
[2]
  Population Apoptotic (%): 39%
  Population Fragmented Nuclei (%): 7%
  Population Healthy Nuclei (%): 83%
  Population Hoechst High Intensity Objects (%): 6%
  Population Mitochondria Different-Phenotype (%): 56%
  Population Mitotic Cells (%): 60%
  Population Normal (%): 93%
  Population Pyknosed Nuclei (%): 9%
  Population Tubulin-Different-Phenotype (%): 20%
  Total Cell Count: 383
[3]
  Population Apoptotic (%): 48%
  Population Fragmented Nuclei (%): 6%
  Population Healthy Nuclei (%): 79%
  Population Hoechst High Intensity Objects (%): 9%
  Population Membrane Permeable-Phenotype (%): 0%
  Population Mitochondria Different-Phenotype (%): 48%
  Population Mitotic Cells (%): 51%
  Population Normal (%): 90%
  Population Pyknosed Nuclei (%): 14%
  Population Tubulin-Different-Phenotype (%): 31%
  Total Cell Count: 409
[4]
  Population Apoptotic (%): 54%
  Population Healthy Nuclei (%): 77%
  Population Hoechst High Intensity Objects (%): 7%
  Population Mitochondria Different-Phenotype (%): 59%
  Population Mitotic Cells (%): 46%
  Population Normal (%): 92%
  Population Pyknosed Nuclei (%): 15%
  Population Tubulin-Different-Phenotype (%): 25%
  Total Cell Count: 343
[5]
  Population Apoptotic (%): 40%
  Population Fragmented Nuclei (%): 8%
  Population Healthy Nuclei (%): 83%
  Population Hoechst High Intensity Objects (%): 3%
  Population Membrane Permeable-Phenotype (%): 1%
  Population Mitochondria Different-Phenotype (%): 22%
  Population Mitotic Cells (%): 59%
  Population Normal (%): 96%
  Population Pyknosed Nuclei (%): 8%
  Population Tubulin-Different-Phenotype (%): 11%
  Total Cell Count: 611
[6]
  Population Apoptotic (%): 44%
  Population Fragmented Nuclei (%): 7%
  Population Healthy Nuclei (%): 84%
  Population Hoechst High Intensity Objects (%): 7%
  Population Membrane Permeable-Phenotype (%): 0%
  Population Mitochondria Different-Phenotype (%): 41%
  Population Mitotic Cells (%): 55%
  Population Normal (%): 92%
  Population Pyknosed Nuclei (%): 7%
  Population Tubulin-Different-Phenotype (%): 14%
  Total Cell Count: 492
[7]
  Population Apoptotic (%): 27%
  Population Fragmented Nuclei (%): 10%
  Population Healthy Nuclei (%): 75%
  Population Hoechst High Intensity Objects (%): 4%
  Population Membrane Permeable-Phenotype (%): 0%
  Population Mitochondria Different-Phenotype (%): 29%
  Population Mitotic Cells (%): 72%
  Population Normal (%): 95%
  Population Pyknosed Nuclei (%): 13%
  Population Tubulin-Different-Phenotype (%): 16%
  Total Cell Count: 523
[8]
  Population Apoptotic (%): 44%
  Population Fragmented Nuclei (%): 9%
  Population Healthy Nuclei (%): 77%
  Population Hoechst High Intensity Objects (%): 9%
  Population Mitochondria Different-Phenotype (%): 50%
  Population Mitotic Cells (%): 55%
  Population Normal (%): 90%
  Population Tubulin-Different-Phenotype (%): 21%
  Total Cell Count: 388
[9]
  Population Apoptotic (%): 29%
  Population Fragmented Nuclei (%): 12%
  Population Healthy Nuclei (%): 79%
  Population Hoechst High Intensity Objects (%): 1%
  Population Membrane Permeable-Phenotype (%): 1%
  Population Mitochondria Different-Phenotype (%): 20%
  Population Mitotic Cells (%): 70%
  Population Normal (%): 98%
  Population Pyknosed Nuclei (%): 7%
  Population Tubulin-Different-Phenotype (%): 8%
  Total Cell Count: 864
[10]
  Population Apoptotic (%): 30%
  Population Fragmented Nuclei (%): 13%
  Population Healthy Nuclei (%): 81%
  Population Hoechst High Intensity Objects (%): 3%
  Population Membrane Permeable-Phenotype (%): 2%
  Population Mitochondria Different-Phenotype (%): 19%
  Population Mitotic Cells (%): 69%
  Population Normal (%): 96%
  Population Pyknosed Nuclei (%): 5%
  Population Tubulin-Different-Phenotype (%): 7%
  Total Cell Count: 775
[11]
  Population Apoptotic (%): 22%
  Population Fragmented Nuclei (%): 12%
  Population Healthy Nuclei (%): 79%
  Population Hoechst High Intensity Objects (%): 1%
  Population Membrane Permeable-Phenotype (%): 0%
  Population Mitochondria Different-Phenotype (%): 17%
  Population Mitotic Cells (%): 77%
  Population Normal (%): 98%
  Population Pyknosed Nuclei (%): 8%
  Population Tubulin-Different-Phenotype (%): 7%
  Total Cell Count: 815
[12]
  Population Apoptotic (%): 51%
  Population Fragmented Nuclei (%): 10%
  Population Healthy Nuclei (%): 80%
  Population Hoechst High Intensity Objects (%): 3%
  Population Mitochondria Different-Phenotype (%): 26%
  Population Mitotic Cells (%): 48%
  Population Normal (%): 96%
  Population Tubulin-Different-Phenotype (%): 8%
  Total Cell Count: 544

— ChEMBL document CHEMBL5058577, “EUbOPEN Chemogenomics Library 2 (Multiplex)” (2022)
